In ChEMBL document CHEMBL1127593, “14-epi stereoisomers of 25-hydroxy- and 1 alpha,25-dihydroxyvitamin D3: synthesis, isomerization to previtamins, and biological studies” (J Med Chem, 1994):

What was measured:
[1] = Compound was tested for the backward reaction of conversion of vitamin D to previtamin D; type: ADME
Outline: (§1)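 Vitamin/previtamin ratio read by 1H-NMR integration. Kinetics run in triplicate over 59.8–89.7 °C with Arrhenius treatment; 1α-hydroxy analogue run once at 80 °C. Equilibrium constant at 80 °C taken after prolonged heating from either isomer.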

[2] = Keq (k1/1-k) for the transformation of vitamin D to previtamin D; type: ADME; outline: as §1
[3] = Compound was tested for rate constant for the transformation of vitamin to previtamin; type: ADME; outline: as §1
[4] = Compound was tested for rate constant for the forward reaction of isomerization of previtamin D to vitamin D; type: ADME; outline: as §1
[5] = tested on: vitamin D receptor (Gallus gallus); assay: Compound was evaluated for chick vitamin D receptor relative competitive induces (relative to alpha, 25-(OH2)-D3)
[6] = Compound was tested for the backward reaction of conversion of vitamin D to previtaminD; type: ADME; outline: as §1

k-1 [1] | Keq [2] | Log A [3] | k1 [4] | RCI [5] | k-1 [6] | Structure (SMILES)
0.000845 s⁻¹ | 0.058 | 8.5 s-1 | 4.92e-05 s⁻¹ | – | – | C=C1CC[C@H](O)C/C1=C/C=C1\CCC[C@@]2(C)[C@@H]1CC[C@@H]2[C@H](C)CCCC(C)(C)O
– | – | – | – | 0.011 | – | CC1=C(/C=C\C2=CCC[C@@]3(C)[C@@H]2CC[C@@H]3[C@H](C)CCCC(C)(C)O)CC(O)CC1 (some centres undefined)
– | – | – | – | 1.6 | – | CC1=C(/C=C\C2=CCC[C@@]3(C)[C@@H]2CC[C@@H]3[C@H](C)CCCC(C)(C)O)C[C@@H](O)C[C@@H]1O
– | 3.8 | – | 0.000502 s⁻¹ | – | 0.000135 s⁻¹ | C=C1CC[C@H](O)C/C1=C/C=C1\CCC[C@]2(C)[C@@H]([C@H](C)CCCC(C)(C)O)CC[C@@H]12 [CALCIFEDIOL ANHYDROUS]
– | 7.3 | 9.9 s-1 | 0.000563 s⁻¹ | – | 7.6e-05 s⁻¹ | C=C1/C(=C\C=C2/CCC[C@]3(C)[C@@H]([C@H](C)CCCC(C)(C)O)CC[C@@H]23)C[C@@H](O)C[C@@H]1O [CALCITRIOL]

Structure (SMILES) | k-1 [1] | Keq [2] | Log A [3] | k1 [4] | RCI [5] | k-1 [6]
C=C1CC[C@H](O)C/C1=C/C=C1\CCC[C@]2(C)[C@@H]([C@H](C)CCCC(C)C)CC[C@@H]12 [CHOLECALCIFEROL] | – | – | 10.7 s-1 | – | – | –
